This passage reports inhibition results from ChEMBL document CHEMBL2203171, “The use of small molecule probes to study spatially separated stimulus-induced signaling pathways” (Bioorg Med Chem Lett, 2012).

Assay [1] concerns the target T1, Interleukin-1 receptor type 1 (Mus musculus) (UniProt P13504).
T1 sequence (whole entry): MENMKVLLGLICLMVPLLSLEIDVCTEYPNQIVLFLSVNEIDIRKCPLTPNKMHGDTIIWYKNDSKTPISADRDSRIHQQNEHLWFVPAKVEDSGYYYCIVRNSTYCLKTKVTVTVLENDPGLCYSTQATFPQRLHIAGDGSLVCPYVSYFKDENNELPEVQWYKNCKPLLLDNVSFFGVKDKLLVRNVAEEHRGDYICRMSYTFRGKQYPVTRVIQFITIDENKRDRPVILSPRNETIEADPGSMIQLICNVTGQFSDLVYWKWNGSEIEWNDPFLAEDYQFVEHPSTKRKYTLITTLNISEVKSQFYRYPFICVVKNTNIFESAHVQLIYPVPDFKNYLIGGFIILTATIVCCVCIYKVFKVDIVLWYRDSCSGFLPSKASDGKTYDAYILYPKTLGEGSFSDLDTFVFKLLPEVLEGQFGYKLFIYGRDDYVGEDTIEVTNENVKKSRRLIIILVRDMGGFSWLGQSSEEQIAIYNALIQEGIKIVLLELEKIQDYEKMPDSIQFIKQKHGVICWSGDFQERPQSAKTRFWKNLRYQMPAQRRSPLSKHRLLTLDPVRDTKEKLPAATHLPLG
The assay is described as follows: Inhibition of MyD88 recruitment to IL-1R in C57BL/6 mouse BMDM cells assessed as inhibition of IL-1-induced IkappaBalpha phosphorylation up to 90 mins by Western blot analysis. The format is cell-based. An outline of the steps: (§1)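 Bone marrow macrophages from C57BL/6 mice, grown in 70% growth medium (DMEM, 10% FBS) plus 30% L929-conditioned medium and given fresh medium 12-14 h before stimulation. Stimuli: IL-1 40 ng/ml, HKSA ~10^8 cfu/ml, pI:pC 50 μg/ml or CpG 10 μg/ml, ± compound at 10 μM (final) added from a 200x DMSO stock. IκBα and p38 profiled by immunoblot. Three independent experiments, quantitated and normalized.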
(In general: Immunoblotting shows a protein as a band on a membrane.)

Assay [2] has as its target T1, Interleukin-1 receptor type 1 (Mus musculus). The assay is described as follows: Inhibition of MyD88 recruitment to IL-1R in C57BL/6 mouse BMDM cells assessed as inhibition of IL1-induced p38 MAPK activity up to 90 mins. The format is cell-based. An outline of the steps:
as §1

For assay [3], the target named is MAP kinase p38 (Mus musculus) (UniProt P47811+O08911+Q9WUI1+Q9Z1B7). Kind of assay: Inhibition of MAPK p38 in C57BL/6 mouse BMDM cells assessed as inhibition of LPS-induced phosphorylation at 50 uM up to 90 mins by Western blot analysis. The format is cell-based.
In assay [4] the target is Toll-like receptor 4 (Homo sapiens) (UniProt O00206). Kind of assay: Inhibition of MyD88 recruitment to TLR4 cytoplasmic domain expressed in CHO cells at 25 to 50 uM incubated for 30 mins prior to CCf2/AM loading measured after 1 hr by beta-lactamase complementation assay. The format is cell-based. A digest of the protocol: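 CHO cells co-expressing TLR4- and MyD88-β-lactamase fragment fusions, or empty-vector controls, were plated for 24 h and then treated 30 min with compound at 25 or 50 μM. Cells were loaded with 1 μM CCF2/AM for 1 h at room temperature and imaged by fluorescence microscopy (405 nm excitation, 435 nm long-pass emission). Read-out: percent of blue (β-lactamase-positive) cells.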

Assay [5] deals with T2, Inhibitor of nuclear factor kappa-B kinase subunit beta (Mus musculus) (UniProt O88351).
T2 sequence (whole entry): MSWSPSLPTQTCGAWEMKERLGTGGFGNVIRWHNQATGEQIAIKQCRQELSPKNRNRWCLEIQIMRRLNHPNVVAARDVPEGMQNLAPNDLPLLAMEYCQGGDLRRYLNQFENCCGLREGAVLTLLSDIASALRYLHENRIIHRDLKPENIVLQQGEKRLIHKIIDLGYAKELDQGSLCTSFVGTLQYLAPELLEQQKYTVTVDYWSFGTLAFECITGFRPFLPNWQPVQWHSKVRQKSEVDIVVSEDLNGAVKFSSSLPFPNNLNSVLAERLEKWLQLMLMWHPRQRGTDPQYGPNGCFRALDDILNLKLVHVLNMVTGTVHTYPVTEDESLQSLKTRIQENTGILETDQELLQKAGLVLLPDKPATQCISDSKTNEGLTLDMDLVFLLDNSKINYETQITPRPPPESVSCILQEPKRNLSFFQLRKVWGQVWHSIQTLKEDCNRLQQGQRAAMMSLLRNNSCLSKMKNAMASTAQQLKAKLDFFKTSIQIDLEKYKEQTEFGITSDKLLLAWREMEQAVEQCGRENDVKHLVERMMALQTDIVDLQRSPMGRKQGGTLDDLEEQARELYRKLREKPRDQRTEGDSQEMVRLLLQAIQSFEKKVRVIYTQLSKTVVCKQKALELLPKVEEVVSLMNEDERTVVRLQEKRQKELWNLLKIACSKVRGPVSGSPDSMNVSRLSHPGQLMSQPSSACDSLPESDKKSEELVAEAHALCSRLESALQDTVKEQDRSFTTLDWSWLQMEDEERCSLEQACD
The assay is described as follows: Inhibition of IKKbeta in C57BL/6 mouse BMDM cells assessed as inhibition of TNFalpha-induced IkappaBalpha phosphorylation at 25 uM by Western blot analysis.

For assay [6], the target named is T2, Inhibitor of nuclear factor kappa-B kinase subunit beta (Mus musculus). Kind of assay: Inhibition of IKKbeta in C57BL/6 mouse BMDM cells assessed as inhibition of TNFalpha-induced MCP1 […] at 25 uM by Northern blot analysis. The format is cell-based.
Assay [7] shares this target. Kind of assay: Inhibition of IKKebta in C57BL/6 mouse BMDM cells assessed as inhibition of LPS-induced IkappaBalpha phosphorylation at 25 uM by Western blot analysis.
For assay [8] the target is unchanged. The assay is described as follows: Inhibition of IKKbeta in C57BL/6 mouse BMDM cells assessed as inhibition of TNFalpha-induced IkappaBalpha phosphorylation at 50 uM up to 90 mins by Western blot analysis. The format is cell-based.
For assay [9] the target is unchanged. The assay is described as follows: Inhibition of IKKbeta in C57BL/6 mouse BMDM cells assessed as inhibition of TNFalpha-induced IkappaBalpha degradation at 50 uM up to 90 mins by Western blot analysis. The format is cell-based.

Active and inactive are the calls of the source. The calls are words filed in the database; no cut-off is given here.

Sequence of Toll-like receptor 4 (Homo sapiens) (O00206 whole entry, the tested form may be a part): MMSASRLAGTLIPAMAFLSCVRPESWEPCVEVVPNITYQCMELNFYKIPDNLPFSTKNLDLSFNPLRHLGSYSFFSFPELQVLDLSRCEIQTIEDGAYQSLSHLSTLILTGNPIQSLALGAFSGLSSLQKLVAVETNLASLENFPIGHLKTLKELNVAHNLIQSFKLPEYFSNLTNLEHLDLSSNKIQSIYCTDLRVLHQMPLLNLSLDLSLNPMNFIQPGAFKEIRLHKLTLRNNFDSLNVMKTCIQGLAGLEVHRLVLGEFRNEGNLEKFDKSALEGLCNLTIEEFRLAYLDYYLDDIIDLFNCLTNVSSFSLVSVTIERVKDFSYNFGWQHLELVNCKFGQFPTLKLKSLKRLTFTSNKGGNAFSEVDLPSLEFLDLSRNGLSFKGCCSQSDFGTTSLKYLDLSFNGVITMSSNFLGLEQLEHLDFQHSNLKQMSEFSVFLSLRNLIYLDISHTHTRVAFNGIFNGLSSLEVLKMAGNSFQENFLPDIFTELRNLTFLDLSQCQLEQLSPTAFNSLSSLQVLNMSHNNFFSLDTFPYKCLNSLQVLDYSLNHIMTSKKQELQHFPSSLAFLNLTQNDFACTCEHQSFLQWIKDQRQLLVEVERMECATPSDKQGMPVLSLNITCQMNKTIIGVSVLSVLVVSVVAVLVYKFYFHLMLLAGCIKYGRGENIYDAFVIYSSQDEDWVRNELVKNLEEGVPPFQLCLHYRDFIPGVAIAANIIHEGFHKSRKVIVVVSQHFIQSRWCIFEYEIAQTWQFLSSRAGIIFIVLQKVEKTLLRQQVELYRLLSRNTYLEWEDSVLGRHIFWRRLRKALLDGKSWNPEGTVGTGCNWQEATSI

As to `O=C(CCCCCN1C(=O)C=CC1=O)Oc1ccc2cc(C(C(=O)NCc3ccccc3)N(C(=O)Cc3ccc4c(c3)OCO4)C3CC3)ccc2c1` (centres undefined), the inhibition result in assay [1] and in assay [7] was “Active” in each case. The inhibition entry in assay [2], in assay [3], in assay [4], in assay [5], in assay [6] and in assay [8] was “inactive” each time. Besides, the inhibition result in [9] is “inactive”.
